The source of these data is ChEMBL document CHEMBL1152947, “9,11-Secosterols with antiproliferative activity from the gorgonian Eunicella cavolini” (Bioorg Med Chem, 2009).

Test [1] concerns MCF7. The test can be described thus: Growth inhibition of human MCF7 cells at 10 uM after 4 days by MTT assay in presence of 10% fetal bovine serum relative to control. It counts as functional. The following applies: MCF7, 96 h, read-out: GI. The essentials:
(§1)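 LNCaP or MCF-7 cells in MEM with 10% FBS were given test compound at 10 µM or 0.1% DMSO vehicle; MCF-7 exposure was four days. MTT read-out at 550 nm. Inhibition was calculated as (OD vehicle − OD test) × 100 / OD vehicle. Values are mean ± SEM, n = 4, ANOVA versus vehicle.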

In test [2] the test system is LNCaP. The experiment in a line: Growth inhibition of human LNCAP cells at 10 uM after 4 days by MTT assay in presence of 10% fetal bovine serum relative to control. It counts as functional. The following applies: 96 h, read-out: GI. The essentials: as §1
(Tetrazolium assays rely on reduction of a dye to a coloured formazan, in cell work by metabolically active cells.)

Test [3] concerns MCF7. The experiment in a line: Growth inhibition of human MCF7 cells at 10 uM after 4 days by MTT assay in presence of 5% heat-inactivated fetal bovine serum treated with dextran-coated charcoal and 17-beta-estradiol relative to ICI-182780. Format: functional. The following applies: MCF7, 96 h, read-out: GI. An outline of the steps:
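MCF-7 cells in MEM with 5% dextran-coated-charcoal-treated heat-inactivated FBS plus 1 nM 17β-estradiol were exposed for four days to test compound (10 µM), ICI 182,780 (1 µM) or vehicle. MTT absorbance was read at 550 nm. Effect was calculated as (OD vehicle − OD test) × 100 / (OD vehicle − OD ICI 182,780). Values are mean ± SEM of at least three assays.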

For test [4], the system named is MCF7. The test can be described thus: Growth inhibition of human MCF7 cells after 4 days by MTT assay in presence of 5% heat-inactivated fetal bovine serum treated with dextran-coated charcoal and 17-beta-estradiol. It counts as functional, cell-based. The following applies: MCF7, 96 h.
The subject of test [5] is LNCaP. The experiment in a line: Growth inhibition of human LNCAP cells at 1 uM after 4 days by MTT assay. The following applies: 96 h, read-out: GI. It counts as functional.
In test [6] the test system is LNCaP. The experiment in a line: Cytotoxicity against human LNCAP cells after 4 days by MTT assay. It counts as functional, cell-based. The note with it: 96 h. The essentials:
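LNCaP cells grown in minimal essential medium with 10% FBS, exposed to secosterols for four days in 96-well plates, with 0.1% DMSO as vehicle. Viable cells were estimated from MTT conversion to formazan, read at 550 nm. Absorbance was expressed relative to vehicle (100%), and IC50 was taken from growth inhibition, mean ± SEM of ≥3 independent assays.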

The subject of test [7] is MCF7. The test can be described thus: Growth inhibition of human MCF7 cells at 1 uM after 4 days by MTT assay. Format: functional. The following applies: MCF7, 96 h, read-out: GI.
In test [8] the test system is MCF7. The test can be described thus: Cytotoxicity against human MCF7 cells after 4 days by MTT assay. Format: functional, cell-based. The following applies: MCF7, 96 h. The essentials:
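MCF-7 cells in minimal essential medium, with either 10% FBS or 5% dextran-charcoal-treated FBS plus 1 nM 17β-estradiol, were exposed to secosterols for four days. Vehicle was 0.1% DMSO. Read-out was MTT formazan absorbance at 550 nm, expressed as % of vehicle. IC50 was derived from growth inhibition, mean ± SEM of ≥3 independent assays.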

Test [9] relates to LNCaP. The experiment in a line: Growth inhibition of human LNCAP cells after 4 days by MTT assay in presence of 10% fetal bovine serum. It counts as functional, cell-based. The note with it: 96 h. An outline of the steps:
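LNCaP cells were cultured in MEM with 10% FBS in 96-well plates against 0.1% DMSO vehicle. Viable cells were estimated by MTT conversion to formazan, read as absorbance at 550 nm. IC50 was derived from growth inhibition relative to vehicle. Values are mean ± SEM.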

Test [10] relates to MCF7. The test can be described thus: Growth inhibition of human MCF7 cells after 4 days by MTT assay in presence of 10% fetal bovine serum. The note with it: MCF7, 96 h. Format: functional, cell-based.
In the next test the test system is K562. The test can be described thus: Cytotoxicity against human K562 cells. It counts as functional, cell-based.
The next test relates to HeLa. The experiment in a line: Cytotoxicity against human HeLa cells. Format: functional, cell-based.

Regarding `C=C(CC[C@@H](C)[C@H]1CC[C@@H](C2=C[C@H](O)[C@H]3C[C@@H](O)CC[C@]3(C)C2=O)[C@]1(C)CCOC(C)=O)C(C)C`, the inhibition of growth at 10 µM in the test with MCF7 [1] is at most 10%; in the test with LNCaP [2] it was at most 10%; in the test on MCF7 [3], 50%. Also, the 50% inhibitory concentration (IC50) in the test on MCF7 [4] turned out to be 3.8 µM.
As to `C[C@]12CC[C@@H]3c4ccc(O)cc4C[C@@H](CCCCCCCCC[S+]([O-])CCCC(F)(F)C(F)(F)F)[C@H]3[C@@H]1CC[C@@H]2O` (some centres not stated) [FULVESTRANT], the inhibition of growth at 1 µM with LNCaP [5] and in the test on MCF7 [7] was 100% throughout. For the same molecule, the half-inhibitory concentration (IC50) in the test on LNCaP [6] and with MCF7 [8] was 0.018 µM each time.
As to `CC(=O)OCC[C@]1(C)[C@@H]([C@H](C)/C=C/C(C)C)CC[C@H]1C1=C[C@H](O)[C@H]2C[C@@H](O)CC[C@]2(C)C1=O`, the IC50 in the test with LNCaP [9] came out at 7 µM; with MCF7 [10], 7.6 µM; in the test on MCF7 [4], 7.4 µM; in the test on K562, 6.5 µM; in the test with HeLa, 7 µM. Moreover, the inhibition of growth at 10 µM in the test on MCF7 [1] came to 34%; in the test with LNCaP [2], 76%; in the test with MCF7 [3] it was 86%.
Consider `CC(=O)OCC[C@]1(C)[C@@H]([C@H](C)/C=C\C(C)C(C)C)CC[C@H]1C1=C[C@H](O)[C@H]2C[C@@H](O)CC[C@]2(C)C1=O` (some centres not stated), for which the 50% inhibitory concentration (IC50) is 6.7 µM in the test on LNCaP [9] and 6 µM with MCF7 [4]. Moreover, the inhibition of growth at 10 µM in the test with MCF7 [1] was found to be 27%; with LNCaP [2], 45%; with MCF7 [3], 62%.
Turning to `CCC(C)/C=C/[C@@H](C)[C@H]1CC[C@@H](C2=C[C@H](O)[C@H]3C[C@@H](O)CC[C@]3(C)C2=O)[C@]1(C)CCOC(C)=O` (some centres not stated), the IC50 in the test with LNCaP [9] came to 5.4 µM; with MCF7 [10] it was 7 µM; with MCF7 [4], 5.4 µM. Further, the inhibition of growth at 10 µM in the test with MCF7 [1] is 49%; with LNCaP [2] it was 83%; in the test on MCF7 [3], 90%.

Usually IC50 stands for the concentration needed to halve the response being measured.
